Test results reported in ChEMBL document CHEMBL4725354 (J Med Chem, 2020).

Legend:
[1] = biological target: T1, Broad substrate specificity ATP-binding cassette transporter ABCG2 (Homo sapiens, UniProt Q9UNQ0); assay: Inhibition of human ABCG2 expressed in MDCK2 cells co-expressing GFP preincubated for 30 mins followed by Hoechst 33342 addition and measured every 60 sec for 120 mins by fluorescence assay; assay type: cell-based, MDCK-II
T1 sequence (Q9UNQ0 whole entry): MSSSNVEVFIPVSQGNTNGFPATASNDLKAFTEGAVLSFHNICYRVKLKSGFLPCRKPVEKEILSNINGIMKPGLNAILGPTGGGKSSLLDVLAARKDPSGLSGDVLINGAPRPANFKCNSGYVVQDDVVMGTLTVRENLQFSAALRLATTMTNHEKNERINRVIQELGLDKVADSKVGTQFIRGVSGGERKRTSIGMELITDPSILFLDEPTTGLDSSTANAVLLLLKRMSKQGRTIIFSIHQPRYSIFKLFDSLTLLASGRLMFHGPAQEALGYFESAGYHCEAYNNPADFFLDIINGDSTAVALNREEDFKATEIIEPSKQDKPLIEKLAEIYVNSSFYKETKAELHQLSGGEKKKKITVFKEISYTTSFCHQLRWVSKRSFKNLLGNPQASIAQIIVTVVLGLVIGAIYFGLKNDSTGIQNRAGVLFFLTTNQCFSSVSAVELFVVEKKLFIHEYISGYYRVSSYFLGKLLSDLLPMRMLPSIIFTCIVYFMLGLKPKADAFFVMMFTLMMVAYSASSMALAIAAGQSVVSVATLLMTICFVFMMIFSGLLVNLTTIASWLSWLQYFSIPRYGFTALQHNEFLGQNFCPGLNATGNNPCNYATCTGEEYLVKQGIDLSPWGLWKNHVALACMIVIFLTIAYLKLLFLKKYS
How it was run: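 MDCK II cells transfected with human ABCG2 cDNA C-terminally fused to GFP. Hoechst 33342 added at 1 µM final. Fluorescence (ex 355, em 460 nm) read every 60 s for 120 min. Steady-state means vs log concentration fitted by 3- or 4-parameter logistic to give IC50.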

ABCG2 [2] = biological target: T2, ABCG2 (Homo sapiens, UniProt Q9UNQ0); assay: Inhibition of human ABCG2 expressed in MDCK2 cells co-expressing GFP preincubated for 30 mins followed by Hoechst 33342 addition and measured every 60 sec for 120 mins by fluorescence assay relative to control; assay type: cell-based, MDCK-II; details: probe Hoechst 33342, read-out: Imax
T2 sequence (Q9UNQ0 whole entry): T1 sequence (Q9UNQ0 whole entry)
How it was run: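 MDCK II cells transfected with human ABCG2 cDNA C-terminally fused to GFP. Steady-state means vs log concentration fitted by 3- or 4-parameter logistic to give IC50.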

[3] = biological target: T1, Broad substrate specificity ATP-binding cassette transporter ABCG2; assay: Inhibition of human ABCG2 expressed in MDCK2 cells co-expressing GFP preincubated for 15 mins followed by pheophorbideA addition and measured after 2 hrs by flow cytometric analysis; assay type: cell-based, MDCK-II
How it was run: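 Pheophorbide A added to 0.5 µM final and incubated 2 h. Read by flow cytometry (ex 488, em 695/50 nm); GFP expression checked at 525/30 nm. IC50 from 3- or 4-parameter logistic fit.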

ABCG2 [4] = biological target: T2, ABCG2; assay: Inhibition of human ABCG2 expressed in MDCK2 cells co-expressing GFP preincubated for 15 mins followed by pheophorbideA addition and measured after 2 hrs by flow cytometric analysis relative to control; assay type: cell-based, MDCK-II; details: probe pheophorbide A, read-out: Imax
MDCK-II [5] = assay: Cytotoxicity against MDCK2 cells over expressing human ABCG2 at 10 uM assessed as reduction in cell viability after 72 hrs by MTT assay; assay type: ADME, cell-based, Canis lupus familiaris; details: dog
How it was run: (§1)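 Single-concentration screen at 10 µM in MDCK II BCRP and parental MDCK II cells. MTT assay, 72 h at 37 °C, 5% CO2. Viability referenced to culture medium (100%) and 10% DMSO (0%). Mean ± SEM of at least three independent experiments with duplicates.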

MDCK-II [6] = assay: Cytotoxicity against MDCK2 cells assessed as reduction in cell viability at 10 uM after 72 hrs by MTT assay; assay type: cell-based, Canis lupus familiaris; details: dog; how it was run: as §1
[7] = biological target: ATP-dependent translocase ABCB1 (Homo sapiens, UniProt P08183); assay: Inhibition of human ABCB1 expressed in A2780/ADR cells preincubated for 30 mins followed by calcein AM addition and measured every 60 secs for 60 mins by fluorescence assay; assay type: cell-based
Sequence of ATP-dependent translocase ABCB1 (P08183 whole entry): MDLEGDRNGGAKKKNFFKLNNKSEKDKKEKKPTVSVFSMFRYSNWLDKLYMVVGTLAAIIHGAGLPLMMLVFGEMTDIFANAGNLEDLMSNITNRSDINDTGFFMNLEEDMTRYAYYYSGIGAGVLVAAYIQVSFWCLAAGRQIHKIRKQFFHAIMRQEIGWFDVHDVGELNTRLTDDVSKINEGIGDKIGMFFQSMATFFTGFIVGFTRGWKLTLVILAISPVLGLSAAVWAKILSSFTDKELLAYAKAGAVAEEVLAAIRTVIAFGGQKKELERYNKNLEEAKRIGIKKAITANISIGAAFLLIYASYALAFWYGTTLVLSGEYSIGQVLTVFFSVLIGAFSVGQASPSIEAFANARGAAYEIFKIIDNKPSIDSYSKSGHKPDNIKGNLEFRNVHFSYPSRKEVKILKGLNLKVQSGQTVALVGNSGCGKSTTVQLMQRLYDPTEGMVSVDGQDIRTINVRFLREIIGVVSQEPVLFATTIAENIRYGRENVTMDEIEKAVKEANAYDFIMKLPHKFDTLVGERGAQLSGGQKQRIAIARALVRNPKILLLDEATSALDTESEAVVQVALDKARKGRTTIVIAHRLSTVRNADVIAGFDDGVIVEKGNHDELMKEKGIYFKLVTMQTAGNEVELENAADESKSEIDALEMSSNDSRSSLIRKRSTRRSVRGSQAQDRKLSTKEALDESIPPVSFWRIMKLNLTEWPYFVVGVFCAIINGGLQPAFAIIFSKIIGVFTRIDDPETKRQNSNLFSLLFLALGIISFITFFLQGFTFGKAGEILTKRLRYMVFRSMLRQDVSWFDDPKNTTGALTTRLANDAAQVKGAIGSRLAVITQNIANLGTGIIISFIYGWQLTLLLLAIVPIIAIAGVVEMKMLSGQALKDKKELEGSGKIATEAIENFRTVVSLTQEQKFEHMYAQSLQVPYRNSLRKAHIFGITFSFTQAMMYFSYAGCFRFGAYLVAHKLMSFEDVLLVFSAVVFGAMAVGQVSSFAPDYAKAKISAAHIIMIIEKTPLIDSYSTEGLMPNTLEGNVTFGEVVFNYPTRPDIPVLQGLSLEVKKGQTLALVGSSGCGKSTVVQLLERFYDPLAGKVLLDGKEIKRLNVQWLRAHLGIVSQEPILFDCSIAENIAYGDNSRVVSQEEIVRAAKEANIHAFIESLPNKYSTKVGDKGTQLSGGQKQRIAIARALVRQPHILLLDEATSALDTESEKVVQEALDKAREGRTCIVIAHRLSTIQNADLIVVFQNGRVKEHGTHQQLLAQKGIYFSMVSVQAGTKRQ
How it was run: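 ABCB1 in A2780/ADR cells (kept resistant by one passage in 1 µM doxorubicin every 10 passages). 30,000 cells per well in Krebs-HEPES buffer, preincubated 30 min at 37 °C with inhibitor. Calcein AM added from a 3.125 µM solution. Fluorescence (ex 485, em 520 nm) read every 60 s for 60 min. Initial linear slopes vs log concentration fitted to give IC50.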

[8] = Growth inhibition of MDCK2 cells over expressing human ABCG2 after 72 hrs by MTT assay; assay type: ADME, cell-based, Canis lupus familiaris, MDCK-II; details: dog, MDCK2 cells overexpressing human ABCG2
How it was run: (§2)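 MTT viability assay. Compound dilutions in culture medium (3.2 to 1000 µM as prepared). About 2,000 cells per well, 72 h at 37 °C, 5% CO2. Culture medium set as 100% and 10% DMSO as 0% viability. MTT added for 1 h, formazan dissolved in DMSO, absorbance read at 570 nm with 690 nm background. GI50 from nonlinear regression of absorbance vs log concentration; at least three independent experiments, duplicates, mean ± SEM.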

[9] = Growth inhibition of MDCK2 cells after 72 hrs by MTT assay; assay type: cell-based, Canis lupus familiaris, MDCK-II; details: dog; how it was run: as §2
ABCG2 [10] = assay: Therapeutic ratio of GI50 for Growth inhibition of MDCK2 cells over expressing human ABCG2 to IC50 for inhibition of human ABCG2 expressed in MDCK2 cells co-expressing GFP preincubated for 30 mins followed by Hoechst 33342 addition and measured every 60 sec for 120 mins by fluorescence assay; assay type: toxicity, cell-based; details: dog, MDCK2 cells overexpressing human ABCG2, probe Hoechst 33342; read-out: TI
ABCG2 [11] = assay: Therapeutic ratio of GI50 for Growth inhibition of MDCK2 cells over expressing human ABCG2 to IC50 for inhibition of human ABCG2 expressed in MDCK2 cells co-expressing GFP preincubated for 15 mins followed by pheophorbideA addition and measured after 2 hrs by flow cytometric analysis; assay type: toxicity, cell-based; details: dog, MDCK2 cells overexpressing human ABCG2, probe pheophorbide A; read-out: TI

SMILES | IC50 [1] [nM] | Emax at 2 h (ABCG2 [2]) [%] | IC50 [3] [nM] | Emax at 2 h (ABCG2 [4]) [%] | Activity (MDCK-II [5]) | Activity (MDCK-II [6]) | IC50 [7] [nM] | GI50 at 72 h [8] [nM] | GI50 at 72 h [9] [nM] | selectivity ratio (ABCG2 [10]) | selectivity ratio at 2 h (ABCG2 [11])
Cc1cc(Nc2cccc(O)c2)nc(-c2ccccc2)n1 | 253 | 74 | 516 | 59 | Non-Toxic | Non-Toxic | – | – | – | – | –
Cc1cc(Nc2ccc(CC#N)cc2)nc(-c2ccccc2)n1 | 2500 | 100 | 3620 | 100 | Non-Toxic | Non-Toxic | 16000 | – | – | – | –
Cc1cc(Nc2cccc(CO)c2)nc(-c2ccccc2)n1 | 4220 | 100 | 2520 | 100 | Non-Toxic | Non-Toxic | – | – | – | – | –
Cc1cc(Nc2ccc(C#N)c(C#N)c2)nc(-c2ccccc2)n1 | 188 | 117 | 548 | 100 | Non-Toxic | Non-Toxic | – | – | – | – | –
Cc1cc(Nc2ccc(C#N)c(C(F)(F)F)c2)nc(-c2ccccc2)n1 | 69.3 | 114 | 385 | 92 | Toxic | Toxic | – | 9570 | 9890 | 139 | 25
COc1cccc(Nc2cc(C)nc(-c3ccccc3)n2)c1 | 271 | 96 | 503 | 100 | Non-Toxic | Non-Toxic | 13400 | – | – | – | –
Cc1cc(Nc2ccc3c(c2)OCCO3)nc(-c2ccccc2)n1 | 808 | 100 | 1630 | 100 | Non-Toxic | Non-Toxic | 13100 | – | – | – | –
C[S+](C)[O-] [DIMETHYL SULFOXIDE] | – | – | – | – | – | – | – | 137000 | 123000 | – | –
Cc1cc(Nc2ccc([N+](=O)[O-])c(Cl)c2)nc(-c2ccccc2)n1 | 58.9 | 76 | 228 | 86 | Non-Toxic | Non-Toxic | – | – | – | – | –
Cc1cc(Nc2ccc(F)c([N+](=O)[O-])c2)nc(-c2ccccc2)n1 | 1010 | 100 | 771 | 100 | Non-Toxic | Non-Toxic | – | – | – | – | –
Cc1cc(Nc2cccc([N+](=O)[O-])c2)nc(-c2ccccc2)n1 | 130 | 80 | 146 | 68 | Non-Toxic | Non-Toxic | – | – | – | – | –
Cc1cc(Nc2ccc3c(c2)C(=O)NC3=O)nc(-c2ccccc2)n1 | 253 | 105 | 416 | 101 | Non-Toxic | Non-Toxic | 17700 | – | – | – | –
Cc1cc(Nc2cccc(F)c2)nc(-c2ccccc2)n1 | 1110 | 100 | 776 | 100 | Non-Toxic | Non-Toxic | – | – | – | – | –
COc1ccc(Nc2cc(C)nc(-c3ccccc3)n2)cc1F | 861 | 100 | 1310 | 100 | Non-Toxic | Non-Toxic | 8990 | – | – | – | –
Cc1cc(Nc2ccc(F)c(C#N)c2)nc(-c2ccccc2)n1 | 307 | 100 | 86.1 | 59 | Non-Toxic | Non-Toxic | – | 96700 | 102000 | 315 | 1120
Cc1cc(Nc2ccc(C#N)c(Br)c2)nc(-c2ccccc2)n1 | 119 | 90 | 59.4 | 40 | Non-Toxic | Non-Toxic | – | 145000 | 188000 | 1220 | 2440
